According to ChEMBL document CHEMBL1148334, “Design and synthesis of novel biologically active thrombin receptor non-peptide mimetics based on the pharmacophoric cluster Phe/Arg/NH2 of the Ser42-Phe-Leu-Leu-Arg46 motif sequence: platelet aggregation and relaxant activities” (J Med Chem, 2004):

Assays:
Rattus norvegicus [1] = species: Rattus norvegicus; experiment: Relaxing effect dependent on nitric oxide in isolated rat aortic rings at 0.1-100 uM compound concentration; Range is 0-25%; type: functional, Aorta
Procedure, shortened: (§1)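 Thoracic aorta of adult male Wistar rats cut into 2 mm rings, one with intact and one with mechanically removed endothelium. Superfused 1 mL/min with modified Tyrode-type buffer, 37 °C, pH 7.44, carbogen; basal tension 2 g, isometric force. Endothelium checked with 1 µM carbachol against 1 µM phenylephrine. Compounds added 30 min after perfusion, on phenylephrine tone; some rings pretreated with 300 µM L-NAME. Mean ± SEM.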

Homo sapiens [2] = species: Homo sapiens; experiment: In vitro inhibitory concentration against thrombin-induced platelet aggregation in human platelet-rich plasma in presence of thrombin at 0.20 IU/mL; type: functional
Procedure, shortened: (§2)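 Healthy drug-free donors' venous blood centrifuged 800 rpm 8 min RT; PRP diluted with PPP to 2 × 10⁸ platelets/mL, one donor per series. PRP stirred (1100 rpm) with compound 0.05-1 mM ≥4 min, then bovine thrombin added at 37 °C; light transmittance recorded 4 min, PPP = 100%, PRP = 0%. Studies finished within 1 h of collection.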

[3] = Relative potency (REC) is the ratio of concentration of compound to the concentration of SFLLR-NH2 for producing equal relaxing effect on the isolated rat aortic rings; type: functional, Aorta
Rattus norvegicus [4] = species: Rattus norvegicus; experiment: Maximal relaxing effect in isolated rat aortic rings with endothelium precontracted with 1 uM phenylephrine at 0.1-100 uM concentration; Range is 1.3-42.7%; type: functional, Aorta; procedure, shortened: as §1
Rattus norvegicus [5] = species: Rattus norvegicus; experiment: Maximal relaxing effect in isolated rat aortic rings without endothelium precontracted with 1 uM phenylephrine at 0.1-100 uM concentration; Range is 2.3-14%; type: functional, Aorta; procedure, shortened: as §1
Rattus norvegicus [6] = species: Rattus norvegicus; experiment: Reduction of maximal relaxing response in isolated rat aortic rings precontracted with Nomega-nitro-L-arginine (L-NAME) at 0.1-100 uM concentration; Range is 17-18%; type: functional, Aorta; procedure, shortened: as §1
Homo sapiens [7] = species: Homo sapiens; experiment: In vitro inhibitory concentration against thrombin-induced platelet aggregation in human platelet-rich plasma in presence of thrombin at 0.25 IU/mL; type: functional; procedure, shortened: as §2
Homo sapiens [8] = species: Homo sapiens; experiment: In vitro inhibitory concentration against thrombin-induced platelet aggregation in human platelet-rich plasma in presence of thrombin at 0.30 IU/mL; type: functional; procedure, shortened: as §2
Rattus norvegicus [9] = species: Rattus norvegicus; experiment: Maximal relaxing effect of compound in isolated rat aortic rings precontracted with 1 uM phenylephrine at 100 uM concentration; type: functional, Aorta; procedure, shortened: as §1
Rattus norvegicus [10] = species: Rattus norvegicus; experiment: Maximal relaxing effect in isolated rat aortic rings with endothelium precontracted with 1 uM phenylephrine at 0.1-100 uM concentration; Range is 1.8-40.7%; type: functional, Aorta; procedure, shortened: as §1
Rattus norvegicus [11] = species: Rattus norvegicus; experiment: Contraction in isolated rat aortic rings without endothelium at 10-100 uM concentration; Range is 2-3%; type: functional, Aorta; procedure, shortened: as §1
Rattus norvegicus [12] = species: Rattus norvegicus; experiment: Maximal relaxing effect of compound in isolated rat aortic rings precontracted phenylephrine at 100 uM concentration; type: functional, Aorta; procedure, shortened: as §1
Homo sapiens [13] = species: Homo sapiens; experiment: Inhibitory concentration against SFLLR-NH2 (2.5 uM) induced platelet aggregation in human platelet-rich plasma; type: functional, organism-based
Procedure, shortened: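 Human PRP (2 × 10⁸ platelets/mL, healthy donors) stirred with compound, then aggregation triggered by SFLLR-NH₂ 2.5 µM instead of thrombin; optical aggregometry read-out.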

Row | IC50 (Homo sapiens [2]) [µM] | IC50 (Homo sapiens [7]) [µM] | IC50 (Homo sapiens [8]) [µM] | IC50 (Homo sapiens [13]) [µM] | SMILES | Relaxation (Rattus norvegicus [1]) [%] | Relative potency [3] | Max efficacy (Rattus norvegicus [4]) [%] | Max efficacy (Rattus norvegicus [5]) [%] | Reduction (Rattus norvegicus [6]) [%] | Max efficacy (Rattus norvegicus [9]) [%] | Max efficacy (Rattus norvegicus [10]) [%] | Contraction (Rattus norvegicus [11]) [%] | Max efficacy (Rattus norvegicus [12]) [%]
1 | > 1000 | > 1000 | 870 | – | NC(N)=NCCCCCC(=O)NCC1CCN(C(=O)C(N)Cc2ccccc2)CC1 (stereo not given) | 25 | 13.6 | 42.7 | 14 | 18 | – | – | – | –
2 | 420 | 340 | 390 | – | NC(N)=NCCCCCC(=O)NC1CCN(C(=O)C(N)Cc2ccccc2)C1 (stereo not given) | – | 24 | – | – | – | – | 40.7 | 3 | –

Second part, the molecule before the results:

Row | SMILES | IC50 (Homo sapiens [2]) [µM] | IC50 (Homo sapiens [7]) [µM] | IC50 (Homo sapiens [8]) [µM] | IC50 (Homo sapiens [13]) [µM] | Relaxation (Rattus norvegicus [1]) [%] | Relative potency [3] | Max efficacy (Rattus norvegicus [4]) [%] | Max efficacy (Rattus norvegicus [5]) [%] | Reduction (Rattus norvegicus [6]) [%] | Max efficacy (Rattus norvegicus [9]) [%] | Max efficacy (Rattus norvegicus [10]) [%] | Contraction (Rattus norvegicus [11]) [%] | Max efficacy (Rattus norvegicus [12]) [%]
3 | N=C(N)NCCCCCC(=O)NCC1CCN(C(=O)Cc2ccccc2)CC1 | 140 | > 250 | > 250 | – | – | 0.06 | – | – | – | 91.4 | – | – | –
4 | N=C(N)NCCCCCC(=O)NC1CCN(C(=O)Cc2ccccc2)C1 (stereo not given) | 110 | 120 | 210 | – | – | 17.3 | – | – | – | – | – | – | 37.5
5 | N=C(N)NCCCCCC(=O)N1CCN(C(=O)Cc2ccccc2)CC1 | 460 | 510 | 440 | 780 | – | 0.19 | – | – | – | 81 | – | – | –
6 | NC(N)=NCCCCCC(=O)N1CCN(C(=O)C(N)Cc2ccccc2)CC1 (stereo not given) | 120 | 90 | 240 | 370 | – | 38.2 | – | – | – | – | – | – | –
